From ChEMBL document CHEMBL5661964, “Selective in vivo and in vitro effects of a small molecule inhibitor of cyclin-dependent kinase 4” (J Natl Cancer Inst, 2001)
The source made the active and inactive calls. No cut-off for these calls is given here.

How the values were obtained:
[1] = tested on: HCT-116; assay: Induction of cell cycle arrest in human HCT-116 cells assessed as number of cells at SubG1 phase at 5 uM after 24 hrs in presence of 10% serum by flow cytometry analysis (reference value: 1.1%); type: functional
Procedure, shortened: (§1)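 HCT116 cells in McCoy's 5A were serum-starved 72 h in 0.1% serum, then released for 24 h into 10% serum with or without compound. They were fixed in 70% ethanol, RNase-treated (3 mg/mL, 30 min, 37 °C) and stained with 50 μg/mL propidium iodide. Flow cytometry on FL-2 area with doublet gating gave the percentages in sub-G1, G0/G1, S and G2/M.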

[2] = tested on: U2OS; assay: Induction of cell cycle arrest in human U2OS cells expressing pRb assessed as percentage of cells at S phase at 5 uM after 24 hrs by flow cytometry analysis (reference value: 19.9%); type: functional
[3] = tested on: U2OS; assay: Induction of cell cycle arrest in human U2OS cells assessed as percentage of cells at G2/M phase, cells were released from mimosine block prior to compound addition at 10 uM after 16 hrs by flow cytometry analysis (reference value: 47.6%); type: functional
[4] = target: Hepatocyte growth factor receptor (Homo sapiens, UniProt P08581); assay: Inhibition of GST-tagged human c-met expressed in baculovirus infected Sf9 cells using tyrosine-containing peptide substrate in presence of ATP
Chain of Hepatocyte growth factor receptor (P08581 whole entry): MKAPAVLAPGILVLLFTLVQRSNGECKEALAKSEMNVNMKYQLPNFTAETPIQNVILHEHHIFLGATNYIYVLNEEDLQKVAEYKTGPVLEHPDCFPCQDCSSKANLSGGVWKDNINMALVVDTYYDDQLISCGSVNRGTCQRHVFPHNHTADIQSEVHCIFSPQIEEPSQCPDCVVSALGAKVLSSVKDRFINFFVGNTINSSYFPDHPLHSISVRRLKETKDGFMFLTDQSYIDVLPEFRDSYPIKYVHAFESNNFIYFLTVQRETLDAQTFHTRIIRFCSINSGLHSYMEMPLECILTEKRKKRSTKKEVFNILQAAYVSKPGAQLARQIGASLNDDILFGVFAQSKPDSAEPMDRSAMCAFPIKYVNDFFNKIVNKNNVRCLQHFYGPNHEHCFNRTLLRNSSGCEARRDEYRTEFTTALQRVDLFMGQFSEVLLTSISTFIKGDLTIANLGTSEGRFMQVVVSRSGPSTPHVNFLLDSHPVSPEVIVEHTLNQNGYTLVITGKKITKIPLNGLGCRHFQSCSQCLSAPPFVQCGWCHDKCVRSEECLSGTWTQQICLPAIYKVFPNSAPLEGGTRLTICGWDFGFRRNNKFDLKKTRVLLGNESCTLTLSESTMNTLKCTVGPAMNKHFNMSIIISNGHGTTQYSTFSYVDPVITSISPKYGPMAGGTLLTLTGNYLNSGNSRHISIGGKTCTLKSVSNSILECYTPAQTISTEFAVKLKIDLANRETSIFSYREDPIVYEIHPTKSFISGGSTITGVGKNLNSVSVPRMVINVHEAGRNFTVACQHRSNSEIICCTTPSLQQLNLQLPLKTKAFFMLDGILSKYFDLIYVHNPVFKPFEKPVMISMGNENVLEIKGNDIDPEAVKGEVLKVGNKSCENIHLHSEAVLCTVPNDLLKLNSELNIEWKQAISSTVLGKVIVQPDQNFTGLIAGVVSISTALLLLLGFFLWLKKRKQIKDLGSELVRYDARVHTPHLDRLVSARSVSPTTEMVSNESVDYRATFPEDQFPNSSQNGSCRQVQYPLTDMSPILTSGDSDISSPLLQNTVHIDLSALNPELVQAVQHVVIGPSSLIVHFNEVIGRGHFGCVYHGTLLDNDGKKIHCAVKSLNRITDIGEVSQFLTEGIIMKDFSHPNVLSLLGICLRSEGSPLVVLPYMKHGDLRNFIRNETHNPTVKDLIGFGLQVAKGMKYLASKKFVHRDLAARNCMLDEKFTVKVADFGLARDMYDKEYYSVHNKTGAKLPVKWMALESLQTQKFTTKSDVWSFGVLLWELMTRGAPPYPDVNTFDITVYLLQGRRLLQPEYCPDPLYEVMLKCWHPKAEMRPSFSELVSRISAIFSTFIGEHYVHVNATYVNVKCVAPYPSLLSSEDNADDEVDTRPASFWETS

[5] = tested on: NIH3T3; assay: Induction of cell cycle arrest in mouse NIH3T3 cells expressing pRb assessed as percentage of cells at G0/G1 phase at 5 uM after 24 hrs by flow cytometry analysis (reference value: 44.7%); type: functional
[6] = tested on: U2OS; assay: Induction of cell cycle arrest in human U2OS cells assessed as percentage of cells at G0/G1 phase, cells were released from mimosine block prior to compound addition at 10 uM after 38 hrs by flow cytometry analysis (reference value: 39.6%); type: functional
[7] = tested on: U2OS; assay: Induction of cell cycle arrest in human U2OS cells expressing pRb negative assessed as percentage of cells at S phase at 5 uM after 24 hrs by flow cytometry analysis (reference value: 30.3%); type: functional
[8] = target: Insulin receptor (Homo sapiens, UniProt P06213); assay: Inhibition of GST-tagged human Insulin receptor expressed in baculovirus infected Sf9 cells using tyrosine-containing peptide substrate in presence of ATP
Chain of Insulin receptor (P06213 28-758 limits assumed): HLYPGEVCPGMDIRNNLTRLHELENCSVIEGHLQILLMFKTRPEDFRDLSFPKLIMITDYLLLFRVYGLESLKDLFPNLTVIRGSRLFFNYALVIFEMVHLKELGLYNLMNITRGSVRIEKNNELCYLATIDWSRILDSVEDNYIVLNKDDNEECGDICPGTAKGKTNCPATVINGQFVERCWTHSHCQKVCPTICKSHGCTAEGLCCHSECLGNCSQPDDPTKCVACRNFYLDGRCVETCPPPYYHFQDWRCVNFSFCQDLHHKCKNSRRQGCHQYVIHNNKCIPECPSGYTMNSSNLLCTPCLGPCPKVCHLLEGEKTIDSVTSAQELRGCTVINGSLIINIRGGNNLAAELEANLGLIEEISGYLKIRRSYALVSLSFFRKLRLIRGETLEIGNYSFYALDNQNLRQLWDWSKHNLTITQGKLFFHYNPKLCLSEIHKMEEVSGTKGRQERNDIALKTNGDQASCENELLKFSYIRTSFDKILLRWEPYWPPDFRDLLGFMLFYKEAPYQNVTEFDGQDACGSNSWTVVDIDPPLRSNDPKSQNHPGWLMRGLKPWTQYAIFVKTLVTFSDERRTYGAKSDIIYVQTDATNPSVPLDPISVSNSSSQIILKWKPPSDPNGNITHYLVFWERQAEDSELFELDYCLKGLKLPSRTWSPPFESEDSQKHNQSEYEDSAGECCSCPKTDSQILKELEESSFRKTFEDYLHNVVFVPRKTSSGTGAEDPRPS
Chain of Insulin receptor (P06213 763-1382 limits assumed): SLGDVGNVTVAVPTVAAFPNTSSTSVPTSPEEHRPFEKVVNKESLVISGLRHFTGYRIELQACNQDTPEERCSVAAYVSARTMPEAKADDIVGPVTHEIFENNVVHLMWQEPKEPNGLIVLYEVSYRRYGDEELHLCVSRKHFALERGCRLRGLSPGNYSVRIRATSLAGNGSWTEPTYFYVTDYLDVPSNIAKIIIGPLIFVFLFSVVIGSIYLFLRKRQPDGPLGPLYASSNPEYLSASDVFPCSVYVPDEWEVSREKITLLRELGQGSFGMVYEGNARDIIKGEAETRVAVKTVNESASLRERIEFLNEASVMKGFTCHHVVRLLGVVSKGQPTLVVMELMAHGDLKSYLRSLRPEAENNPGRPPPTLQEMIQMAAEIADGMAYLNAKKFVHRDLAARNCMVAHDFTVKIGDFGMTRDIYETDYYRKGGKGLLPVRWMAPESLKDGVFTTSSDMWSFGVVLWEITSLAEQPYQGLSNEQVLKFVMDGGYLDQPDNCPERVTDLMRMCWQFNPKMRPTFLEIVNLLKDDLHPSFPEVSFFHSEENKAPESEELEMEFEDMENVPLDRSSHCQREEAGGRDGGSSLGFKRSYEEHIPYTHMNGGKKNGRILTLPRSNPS

[9] = tested on: NIH3T3; assay: Induction of cell cycle arrest in mouse NIH3T3 cells expressing pRb-negative assessed as percentage of cells at S phase at 5 uM after 24 hrs by flow cytometry analysis (reference value: 20%); type: functional
Procedure, shortened: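 Congenic NIH3T3 line with homozygous Rb deletion, grown at 37 °C in 5% CO2 in high-glucose DMEM with 10% FCS. Asynchronous cells were seeded at 7.5 × 10^4 cells/mL, grown 24 h, then treated 24 h (compound added from 100× stocks in 10% DMSO). Cells were ethanol-fixed, treated with RNase and stained with propidium iodide; FL-2 area was measured with single-event gating. Run at least twice.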

[10] = tested on: MRC5; assay: Induction of cell cycle arrest in human MRC5 cells assessed as number of cells at S phase at 10 uM after 24 hrs in presence of 10% serum by flow cytometry analysis (reference value: 16.1%); type: functional
[11] = tested on: U2OS; assay: Induction of cell cycle arrest in human U2OS cells expressing pRb assessed as percentage of cells at G0/G1 phase at 10 uM after 24 hrs by flow cytometry analysis (reference value: 49.8%); type: functional
[12] = tested on: HCT-116; assay: Induction of cell cycle arrest in human HCT-116 cells assessed as number of cells at G0/G1 phase at 10 uM after 24 hrs in presence of 10% serum by flow cytometry analysis (reference value: 49.5%); type: functional; procedure, shortened: as §1
[13] = tested on: MRC5; assay: Induction of cell cycle arrest in human MRC5 cells assessed as number of cells at G2/M phase at 10 uM after 24 hrs in presence of 10% serum by flow cytometry analysis (reference value: 14.9%); type: functional
[14] = tested on: MRC5; assay: Induction of cell cycle arrest in human MRC5 cells assessed as number of cells at G0/G1 phase at 10 uM after 24 hrs in presence of 10% serum by flow cytometry analysis (reference value: 64.1%); type: functional
[15] = tested on: HCT-116; assay: Antitumor activity against human HCT-116 cells xenografted in nude mouse assessed as decrease tumor growth at 30 mg/kg, ip administered every 12 hrs measured after 29 days; type: functional, organism-based
Procedure, shortened: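 Female BALB/c nu/nu mice (19–21 g), 8 per group, injected s.c. with 0.1 mL HCT116 suspension (1 × 10^7 viable cells/mL in Hanks' buffer). Treatment started at about 100 mm3 (day 20). Dosing i.p. in 5% DMSO/0.05% Tween 80/95% saline at 10 mL/kg for 29 days; vehicle controls. Caliper volumes taken blinded every 2–4 days as length × width² × π/6. Dunnett ANOVA; growth rate compared as log-volume slopes.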

[16] = tested on: U2OS; assay: Induction of cell cycle arrest in human U2OS cells assessed as percentage of cells at S phase, cells were released from mimosine block prior to compound addition at 5 uM after 38 hrs by flow cytometry analysis (reference value: […]%); type: functional
[17] = tested on: U2OS; assay: Induction of cell cycle arrest in human U2OS cells assessed as percentage of cells at S phase, cells were released from mimosine block prior to compound addition at 10 uM after 16 hrs by flow cytometry analysis (reference value: 33%); type: functional
[18] = tested on: U2OS; assay: Induction of cell cycle arrest in human U2OS cells assessed as percentage of cells at G0/G1 phase, cells were released from mimosine block prior to compound addition at 5 uM after 16 hrs by flow cytometry analysis (reference value: 17.2%); type: functional
[19] = tested on: NIH3T3; assay: Induction of cell cycle arrest in mouse NIH3T3 cells expressing pRb-negative assessed as percentage of cells at G0/G1 phase at 10 uM after 24 hrs by flow cytometry analysis (reference value: 43.5%); type: functional
[20] = tested on: U2OS; assay: Induction of cell cycle arrest in human U2OS cells assessed as percentage of cells at SubG1 phase, cells were released from mimosine block prior to compound addition at 5 uM after 16 hrs by flow cytometry analysis (reference value: 2.2%); type: functional
[21] = target: Insulin-like growth factor 1 receptor (Homo sapiens, UniProt P08069); assay: Inhibition of GST-tagged human IGF-1R expressed in baculovirus infected Sf9 cells using tyrosine-containing peptide substrate in presence of ATP
Chain of Insulin-like growth factor 1 receptor (P08069 31-736 limits assumed): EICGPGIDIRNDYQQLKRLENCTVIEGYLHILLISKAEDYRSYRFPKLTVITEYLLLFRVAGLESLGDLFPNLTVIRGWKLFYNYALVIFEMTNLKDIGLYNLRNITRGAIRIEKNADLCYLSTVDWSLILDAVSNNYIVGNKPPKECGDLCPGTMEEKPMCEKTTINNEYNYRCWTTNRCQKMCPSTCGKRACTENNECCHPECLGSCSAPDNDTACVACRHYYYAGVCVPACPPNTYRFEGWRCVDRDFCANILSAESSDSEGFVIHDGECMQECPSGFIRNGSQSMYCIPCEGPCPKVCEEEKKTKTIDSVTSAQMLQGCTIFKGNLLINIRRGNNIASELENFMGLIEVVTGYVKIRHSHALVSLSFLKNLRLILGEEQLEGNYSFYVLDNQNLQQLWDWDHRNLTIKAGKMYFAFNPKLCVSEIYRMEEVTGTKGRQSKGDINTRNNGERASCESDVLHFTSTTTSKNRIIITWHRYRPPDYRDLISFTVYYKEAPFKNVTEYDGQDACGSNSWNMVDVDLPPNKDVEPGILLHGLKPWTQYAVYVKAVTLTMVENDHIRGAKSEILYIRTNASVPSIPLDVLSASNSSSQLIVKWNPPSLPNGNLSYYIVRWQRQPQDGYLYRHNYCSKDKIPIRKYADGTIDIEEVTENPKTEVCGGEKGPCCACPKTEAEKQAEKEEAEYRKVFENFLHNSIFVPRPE
Chain of Insulin-like growth factor 1 receptor (P08069 741-1367 limits assumed): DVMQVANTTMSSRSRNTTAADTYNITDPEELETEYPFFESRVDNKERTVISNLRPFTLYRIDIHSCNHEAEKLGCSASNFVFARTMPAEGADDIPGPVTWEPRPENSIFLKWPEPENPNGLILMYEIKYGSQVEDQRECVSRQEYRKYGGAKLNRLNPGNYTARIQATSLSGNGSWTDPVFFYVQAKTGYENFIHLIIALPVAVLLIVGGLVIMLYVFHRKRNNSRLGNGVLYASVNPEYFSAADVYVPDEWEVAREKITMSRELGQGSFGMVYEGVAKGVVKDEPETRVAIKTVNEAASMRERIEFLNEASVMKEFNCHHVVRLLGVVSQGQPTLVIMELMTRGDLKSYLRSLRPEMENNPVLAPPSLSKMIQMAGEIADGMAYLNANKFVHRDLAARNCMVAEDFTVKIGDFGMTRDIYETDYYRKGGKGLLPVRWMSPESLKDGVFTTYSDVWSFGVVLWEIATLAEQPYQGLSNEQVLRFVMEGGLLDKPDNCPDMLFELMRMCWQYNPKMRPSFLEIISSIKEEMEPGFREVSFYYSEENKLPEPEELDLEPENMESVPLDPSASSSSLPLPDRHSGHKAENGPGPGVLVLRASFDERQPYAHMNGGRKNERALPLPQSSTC

[22] = tested on: U2OS; assay: Induction of cell cycle arrest in human U2OS cells assessed as percentage of cells at G2/M phase, cells were released from mimosine block prior to compound addition at 5 uM after 16 hrs by flow cytometry analysis (reference value: 47.6%); type: functional
[23] = tested on: NIH3T3; assay: Induction of cell cycle arrest in mouse NIH3T3 cells expressing pRb assessed as percentage of cells at G0/G1 phase at 10 uM after 24 hrs by flow cytometry analysis (reference value: 44.7%); type: functional
[24] = tested on: U2OS; assay: Induction of cell cycle arrest in human U2OS cells expressing pRb assessed as percentage of cells at S phase at 10 uM after 24 hrs by flow cytometry analysis (reference value: 19.9%); type: functional
[25] = tested on: NIH3T3; assay: Induction of cell cycle arrest in mouse NIH3T3 cells expressing pRb assessed as percentage of cells at S phase at 10 uM after 24 hrs by flow cytometry analysis (reference value: 12.2%); type: functional

CCNc1cc(N[C@H]2CC[C@H](O)CC2)nc(Nc2ccc3c(ccn3Cc3ccccc3)c2)n1 showed an Activity [1] of 2.2%, an Activity [2] of 11% and an Activity [3] of 41%. For the same molecule, the IC50 [4] was > 10 µM, the Activity [5] was 92.3% and the Activity [6] was 14.3%. For the same molecule, the Activity [7] was 26.3%, the IC50 [8] was > 10 µM and the Activity [9] was 9.1%. The Activity [10] was 2.4%, the Activity [11] was 82.9% and the Activity [12] was 60.3%. The Activity [13] was 4.5%, the Activity [14] was 84.8% and the Activity [15] was “Active”. The Activity [16] was 20.6%, the Activity [17] was 29.5% and the Activity [18] was 17.2%. The Activity [19] was 48.7%, the Activity [20] was 12.8% and the IC50 [21] was > 10 µM. The Activity [22] was 47.6%, the Activity [23] was 88.4% and the Activity [24] was 3.6%. It also gave an Activity [25] of 3.1%.
